The values below come from ChEMBL document CHEMBL4422612, “Small Molecule Inhibitor that Stabilizes the Autoinhibited Conformation of the Oncogenic Tyrosine Phosphatase SHP2” (J Med Chem, 2019).

Substitutions are numbered along the chain they refer to. Active and inactive are the calls of the source. The rule behind the calls is not given here.

The test system of experiment [1] is NCI-H661. Briefly: Induction of cell cycle arrest in human NCI-H661 cells at 10 to 20 uM after 24 hrs by propidium iodide-staining based FACS analysis. It counts as functional. Summed up:
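H661 cells treated with 0, 10 or 20 µM for 24 h; cell cycle profile by propidium iodide staining and FACS. Profiles are representative of three independent experiments.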
Background: A flow cytometer gives signals particle by particle.

In experiment [2] the target is T1, Tyrosine-protein phosphatase non-receptor type 11 (Mus musculus) (UniProt P35235).
T1 sequence (whole entry): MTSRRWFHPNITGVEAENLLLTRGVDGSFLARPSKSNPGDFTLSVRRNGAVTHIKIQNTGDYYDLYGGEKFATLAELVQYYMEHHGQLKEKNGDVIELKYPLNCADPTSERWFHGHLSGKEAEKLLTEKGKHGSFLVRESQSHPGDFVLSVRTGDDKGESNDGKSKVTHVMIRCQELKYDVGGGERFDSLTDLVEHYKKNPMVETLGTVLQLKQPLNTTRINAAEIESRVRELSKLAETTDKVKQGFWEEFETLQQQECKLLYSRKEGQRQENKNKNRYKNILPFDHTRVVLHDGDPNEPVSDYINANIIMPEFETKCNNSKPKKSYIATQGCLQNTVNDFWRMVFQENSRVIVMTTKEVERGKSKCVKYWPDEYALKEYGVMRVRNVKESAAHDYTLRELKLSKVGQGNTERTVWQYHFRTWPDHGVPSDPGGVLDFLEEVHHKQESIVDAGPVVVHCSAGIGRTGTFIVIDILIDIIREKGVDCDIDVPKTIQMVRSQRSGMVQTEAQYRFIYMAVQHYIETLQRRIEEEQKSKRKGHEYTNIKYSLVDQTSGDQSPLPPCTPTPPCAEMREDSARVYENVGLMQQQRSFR
Briefly: Inhibition of SHP2 in mouse Ba/F3 cells assessed as reduction in IL3-stimulated ERK phosphorylation pretreated for 4 hrs followed by IL3 stimulation and measured after 5 to 60 mins by Western blot analysis. It counts as cell-based. In short, it runs like this: (§1)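 Ba/F3 cells starved overnight in serum- and cytokine-free RPMI1640. Treated with 20 µM compound for 4 h, then IL-3 (2 ng/mL) for the indicated times. RIPA lysates (50 µg) immunoblotted for p-Erk, p-Akt, p-Jak2 and p-Stat5, then reprobed for total proteins. Representative of three experiments.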

For experiment [3], the target named is T2, Tyrosine-protein phosphatase non-receptor type 11 (Homo sapiens) (UniProt Q06124).
T2 sequence (whole entry): T1 sequence (whole entry) with V450M, V550A, R590K
Briefly: Inhibition of human wild-type full length SHP2 at 20 uM using H-Glu-Phe-pTyr-Ala-Glu-Val-Gly-Arg-Ser-ProPro-Asp-Pro-Ala-Lys as substrate in presence of 0.001% Triton X. In short, it runs like this: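 Full-length SHP2 or SHP1 (0.1 µg) preincubated with compound 30 min at room temperature in 25 mM Tris-HCl pH 7.4, 50 mM NaCl, 5 mM DTT, 2.5 mM EDTA. Phospho-peptide substrate added to 50 µM final; 30 min at 30 °C. Released phosphate read by Malachite Green at OD620. IC50 from six concentrations; three experiments.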

Experiment [4] deals with T2, Tyrosine-protein phosphatase non-receptor type 11 (Homo sapiens). Briefly: Mixed type inhibition of human wild-type full length SHP2 assessed as substrate [Et] at 10 uM using H-Glu-Phe-pTyr-Ala-Glu-Val-Gly-Arg-Ser-Pro-Pro-Asp-Pro-Ala-Lys as substrate by Lineweaver-Burk plot analysis (reference value: 0.029 uM).
The target of experiment [5] is T1, Tyrosine-protein phosphatase non-receptor type 11 (Mus musculus). Briefly: Inhibition of SHP2 in mouse Ba/F3 cells assessed as reduction in IL3-stimulated STAT5 phosphorylation pretreated for 4 hrs followed by IL3 stimulation and measured after 5 to 60 mins by Western blot analysis. It counts as cell-based. In short, it runs like this: as §1
(Immunoblotting shows a protein as a band on a membrane.)

The subject of experiment [6] is NCI-H596. Briefly: Growth inhibition of human NCI-H596 cells after 48 hrs by cell proliferation-based assay. It counts as functional. In short, it runs like this:
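H661 (PTPN11 N58S/+) and H596 (WT PTPN11) lung cancer cells exposed to a concentration series for 48 h, DMSO as control. Cell number measured by One Solution proliferation assay. Triplicates from one of three repeated experiments.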

Consider `CCOc1cc(O)c(C(=O)/C=C/c2ccc(Cl)cc2Cl)cc1CN1CCC=C(n2c(=O)[nH]c3ccccc32)C1`, for which the result in experiment [1] was Active. Further, the inhibition result in experiment [2] and in experiment [5] was “Dose-dependent effect” each time. Moreover, in experiment [3], the inhibition result is “Active”. The Activity in experiment [4] was found to be 0.029 µM. The “growth inhibition (GI)” value in experiment [6] was “Dose-dependent effect”.
